The source made the active and inactive calls. The rule behind the calls is not given here.
Assays:
[1] = target: T1, Glycogen synthase kinase-3 beta (Homo sapiens, UniProt P49841); assay: Inhibition of human GSK-3beta using peptide substrate
WI-38 = assay: Cytotoxicity against human WI38 cells after 48 hrs by MTT assay; type: cell-based; conditions: WI-38, 48 h
How it was run: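 WI-38 human diploid lung fibroblasts cultured in DMEM at 5 × 10^3 cells/well, then tested for cytotoxicity.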

Saccharomyces cerevisiae = assay: Inhibition of calcium signal transduction pathway in Saccharomyces cerevisiae YNS17 assessed as growth restoration; type: functional, organism-based
How it was run: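 Mutant S. cerevisiae YNS17 plate assay. Samples dissolved in MeOH and spotted on plates; growth-restored zones scored over 0.5 to 0.13 μg/spot. Positive control: FK506 at 2.5 ng/spot.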

HL-60 = assay: Cytotoxicity against human HL60 cells after 48 hrs by MTT assay; type: cell-based; conditions: HL-60, 48 h
How it was run: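 HL60 cells grown in RPMI 1640 with 10% heat-inactivated FBS and penicillin (50 units/mL)–streptomycin (50 μg/mL). Exposed to samples for 48 h at 37 °C, humidified, 5% CO2. Viability read by MTT assay; IC50 derived.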

Homo sapiens [2] = organism: Homo sapiens; assay: Inhibition of calcineurin (unknown origin) using DLDVPIPGRFDRRVpSVAAE as substrate by malachite green based colorimetric method
Homo sapiens [3] = organism: Homo sapiens; assay: Inhibition of calcineurin (unknown origin) at 200 uM using DLDVPIPGRFDRRVpSVAAE as substrate by malachite green based colorimetric method
[4] = target: T1, Glycogen synthase kinase-3 beta; assay: Inhibition of human GSK-3beta at 200 uM using peptide substrate
Target sequence in this assay (P49841 whole entry, looked up): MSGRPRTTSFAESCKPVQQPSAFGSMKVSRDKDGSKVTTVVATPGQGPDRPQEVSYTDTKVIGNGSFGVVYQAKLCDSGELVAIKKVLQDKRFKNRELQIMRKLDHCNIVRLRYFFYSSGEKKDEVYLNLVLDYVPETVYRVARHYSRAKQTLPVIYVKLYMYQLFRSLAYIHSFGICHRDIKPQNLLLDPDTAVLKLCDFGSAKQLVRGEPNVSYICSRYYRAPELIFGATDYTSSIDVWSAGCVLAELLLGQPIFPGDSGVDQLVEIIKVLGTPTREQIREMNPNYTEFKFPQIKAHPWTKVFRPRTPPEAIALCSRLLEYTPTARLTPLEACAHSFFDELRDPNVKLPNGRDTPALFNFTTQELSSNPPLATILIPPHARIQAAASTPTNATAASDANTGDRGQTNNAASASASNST

SMILES | IC50 [1] [µM] | inhibition [1] | IC50 (WI-38) [µM] | inhibition (Saccharomyces cerevisiae) | IC50 (HL-60) [µM] | inhibition (Homo sapiens [2]) | inhibition (Homo sapiens [3]) | inhibition [4]
Cc1ccc2c(c1)CC[C@H]1[C@@](C)(CO)CCC[C@]21C | 178 | Dose-dependent effect | > 50 | Dose-dependent effect | 7.1 | Dose-dependent effect |  | 
Cc1ccc2c(c1CCC(C)(C)O)CCCC2(C)C |  |  | > 50 | Dose-dependent effect | 41.7 |  | inactive | inactive
Cc1ccc2c(c1CCC(C)C)CCC[C@]2(C)CO [KUJIGAMBEROL] |  |  | > 50 |  |  |  |  | 

From ChEMBL document CHEMBL4251665, “Ca2+-Signal Transduction Inhibitors, Kujiol A and Kujigamberol B, Isolated from Kuji Amber Using a Mutant Yeast” (J Nat Prod, 2018)
